Series [1] is described as follows: Stability in human plasma assessed as compound remaining at 6 hrs by HPLC-MS analysis. Format: ADME, cell-free. The note with it: read-out: Stability.
Series [2] deals with Acinetobacter baumannii. Briefly: Antibacterial activity against Acinetobacter baumannii HUMC1 assessed as inhibition of bacterial growth incubated for 20 hrs by microdilution assay. The format is functional. Put shortly:
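Broth microdilution per CLSI against XDR A. baumannii HUMC1. Inoculum 5×10^5 CFU/mL in RPMI + 10% FCS, or in CAMHB + 50% human serum. Compounds tested as 2-fold dilutions from 32 µg/mL final. Plates incubated without shaking at 35 °C for 20 h. MIC read visually as the lowest concentration with no visible growth. Three independent replicates.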
(In general: In broth dilution the organism is exposed to a series of concentrations in liquid medium.)

The nature of series [3]: Plasma concentration in CD-1 mouse at 7 mg/kg, iv measured after 24 hrs by LC-MS/MS analysis. Format: ADME, organism-based. The conditions noted are these: in vivo. Put shortly:
(§1)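 Female CD-1 (RjOrl:SWISS) mice, 8 weeks old at delivery, 9 per compound, given a single IV bolus into a lateral tail vein at 5 mL/kg. Basic compounds were dosed in 0.9% NaCl with 26 mM HCl, with 10% DMSO added for the parent drug; the phosphate prodrug was dosed in PBS pH 7.4. Retrobulbar blood was taken at 5, 15, 30 min and 1, 2, 4, 8, 12, 24 h. Plasma rifabutin was quantified by LC-MS/MS against a calibration curve, with griseofulvin as internal standard.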

A short description of series [4]: Elimination half life in CD-1 mouse at 7 mg/kg, iv measured at 5 to 24 hrs by LC-MS/MS analysis. Format: ADME, organism-based. The note with it: in vivo, time lower 5 hrs, read-out: LambdaZ (converted). The method in brief: as §1
The test system of series [5] is Staphylococcus aureus. Briefly: Antibacterial activity against Staphylococcus aureus assessed as reduction in bacterial growth in CAMHB preincubated 6 hrs followed by human serum addition and measured after 20 hrs by microdilution assay. The note with it: time 26 hrs. Format: functional. Put shortly: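 S. aureus USA300 UAMS-1625 in CAMHB. Drug at 10-fold the 32 µg/mL top concentration was first preincubated in 100% human serum for 6 h, then serially diluted 2-fold and bacteria added (5×10^5 CFU/mL inoculum). Plates held static at 35 °C for 20 h. MIC read visually. Three independent replicates.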

The subject of series [6] is Staphylococcus aureus. Briefly: Antibacterial activity against Staphylococcus aureus assessed assessed as reduction in bacterial growth in CAMHB in absence of human serum measured after 20 hrs by microdilution assay. Format: functional. The method in brief: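 S. aureus USA300 UAMS-1625 in CAMHB without serum. CLSI broth microdilution, inoculum 5×10^5 CFU/mL, 2-fold dilutions from 32 µg/mL final. Plates held static at 35 °C for 20 h. MIC was the lowest concentration with no visible growth. Three independent replicates.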

Series [7] in a line: Water solubility of compound in PBS buffer at pH 7.4 by UPLC-MS analysis. The format is physicochemical. Put shortly:
(§2)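 Compounds were suspended at a nominal 10 or 50 mg/mL in PBS pH 7.4 or 26 mM HCl, vortexed, and mixed at 35 rpm for 24 h at RT. The mixture was centrifuged, the supernatant filtered and diluted 2000-fold in CH3CN, and analysed by UPLC-MS/MS (MRM). Solubility = AUC(buffer)/AUC(DMSO) × theoretical concentration.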

Series [8] in a line: Tmax in CD-1 mouse at 7 mg/kg, iv measured at 5 to 24 hrs by LC-MS/MS analysis. Format: ADME, organism-based. The note with it: in vivo, time lower 5 hrs. Put shortly: as §1
Series [9] can be described thus: Chemical stability of compound by UPLC-MS/MS analysis. The conditions noted are these: pH 7.4.
Series [10] can be described thus: Cmax in CD-1 mouse at 7 mg/kg, iv measured at 5 to 24 hrs by LC-MS/MS analysis. Format: ADME, organism-based. More on the design: dose 7 mg/kg, route iv. The conditions noted are these: in vivo. The method in brief:
as §1

For series [11], the system named is Acinetobacter baumannii. The series is described as follows: Antibacterial activity against Acinetobacter baumannii assessed as reduction in bacterial growth in CAMHB preincubated 6 hrs followed by human serum addition and measured after 20 hrs by microdilution assay. The format is functional.
A short description of series [12]: AUC (0 to infinity) in CD-1 mouse at 7 mg/kg, iv measured at 5 to 24 hrs by LC-MS/MS analysis. Format: ADME, organism-based. More on the design: dose 7 mg/kg, route iv. The note with it: in vivo. The method in brief:
as §1

Series [13] can be described thus: AUC (0 to infinity) in CD-1 mouse at 6.5 mg/kg, iv measured at 5 to 24 hrs by LC-MS/MS analysis. The format is ADME, organism-based. On the set-up: dose 6.5 mg/kg, route iv. The conditions noted are these: in vivo. The method in brief:
as §1

A short description of series [14]: Water solubility of compound in HCL by UPLC-MS analysis. Format: physicochemical. The method in brief: as §2
A short description of series [15]: Cmax in CD-1 mouse at 6.5 mg/kg, iv measured at 5 to 24 hrs by LC-MS/MS analysis. Format: ADME, organism-based. More on the design: time lower 5 hrs, dose 6.5 mg/kg, route iv. The conditions noted are these: in vivo. Put shortly: as §1
Series [16] can be described thus: Elimination half life in CD-1 mouse at 6.5 mg/kg, iv measured at 5 to 24 hrs by LC-MS/MS analysis. The format is ADME, organism-based. The conditions noted are these: in vivo, time lower 5 hrs, read-out: LambdaZ (converted). The method in brief:
as §1

Series [17] in a line: Tmax in CD-1 mouse at 6.5 mg/kg, iv measured at 5 to 24 hrs by LC-MS/MS analysis. Format: ADME, organism-based. The note with it: in vivo, time lower 5 hrs. Put shortly: as §1
A short description of series [18]: Plasma concentration in CD-1 mouse at 6.5 mg/kg, iv measured after 24 hrs by LC-MS/MS analysis. The format is ADME, organism-based. The conditions noted are these: in vivo. Put shortly:
as §1

Series [19] is described as follows: Cmax in CD-1 mouse at 5 mg/kg, iv measured at 5 to 24 hrs by LC-MS/MS analysis. Format: ADME, organism-based. The note with it: in vivo. More on the design: dose 5 mg/kg, route iv. The method in brief: as §1
Series [20] can be described thus: AUC (0 to infinity) in CD-1 mouse at 5 mg/kg, iv measured at 5 to 24 hrs by LC-MS/MS analysis. The format is ADME, organism-based. More on the design: dose 5 mg/kg, route iv. The note with it: in vivo. The method in brief:
as §1

Series [21] in a line: Elimination half life in CD-1 mouse at 5 mg/kg, iv measured at 5 to 24 hrs by LC-MS/MS analysis. The format is ADME, organism-based. The note with it: in vivo, time lower 5 hrs, read-out: LambdaZ (converted). The method in brief: as §1

Converted amounts (≈) assume the structure as drawn.

Here are results for seven molecules from ChEMBL document CHEMBL5137048, “Design and synthesis of water-soluble prodrugs of rifabutin for intraveneous administration” (Eur J Med Chem, 2022).

What is called MIC is the lowest concentration that inhibits growth of the organism. For orientation: solubility means how much of the substance goes into solution per volume. Usually Tmax stands for the time from dosing to the highest level. The term Cmax denotes the maximum level reached in the sampled fluid or tissue. A word on the AUC(0-inf): it is the area under the concentration-time curve extrapolated to infinity. High values mean high exposure, low ones low exposure.

Turning to `COCCC(=O)O[C@@H]1[C@@H](C)[C@@H](O)[C@@H](C)[C@H](OC(C)=O)[C@H](C)[C@@H](OC)/C=C/O[C@@]2(C)Oc3c(C)c(O)c4c(c3C2=O)C2NC3(CCN(CC(C)C)CC3)NC2=C(NC(=O)/C(C)=C\C=C\[C@@H]1C)C4=O` (stereo partly specified), in series [1], the remaining at 6 h turned out to be 99%. For the same molecule, in the series on Acinetobacter baumannii [2], the MIC was above 32 µg/mL.
Regarding `CO[C@H]1/C=C/O[C@@]2(C)Oc3c(C)c(O)c4c(c3C2=O)C2NC3(CCN(CC(C)C)CC3)NC2=C(NC(=O)/C(C)=C\C=C\[C@H](C)[C@H](OC(=O)CN(C)C(=O)CNC(=O)OCc2ccc(OP(=O)(O)O)cc2)[C@@H](C)[C@@H](O)[C@@H](C)[C@H](OC(C)=O)[C@@H]1C)C4=O` (stereo partly specified), in series [3], the Drug uptake entry was “Active”. In series [4], the half-life is 2.9 h. Also, the MIC in the series on Staphylococcus aureus [5] turned out to be 0.06 µg/mL (≈ 0.0497 µM); with Staphylococcus aureus [6], 32 µg/mL (≈ 26.5 µM); in the series on Acinetobacter baumannii [11] it was 0.001 µg/mL (≈ 0.000828 µM). This molecule also came in with a solubility in [7] of 4.5 mg/mL (≈ 3730 µM). Further, the Tmax in series [8] stood at 4.98 min. This molecule registered a Stability in [9] of 101%. The same molecule had a Cmax in series [10] of 2700 ng/mL. The molecule also yielded a total exposure AUC(0-inf) in [12] of 8200 ng·h/mL.
With `COCCC(=O)N1C2=C3NC(=O)/C(C)=C\C=C\[C@H](C)[C@H](O)[C@@H](C)[C@@H](O)[C@@H](C)[C@H](OC(C)=O)[C@H](C)[C@@H](OC)/C=C/O[C@@]4(C)Oc5c(C)c(O)c(c(c5C4=O)C2NC12CCN(CC(C)C)CC2)C3=O` (stereo partly specified), in series [1], the remaining at 6 h worked out at 2%.
On to `COCCOC(=O)N1C2=C3NC(=O)/C(C)=C\C=C\[C@H](C)[C@H](O)[C@@H](C)[C@@H](O)[C@@H](C)[C@H](OC(C)=O)[C@H](C)[C@@H](OC)/C=C/O[C@@]4(C)Oc5c(C)c(O)c(c(c5C4=O)C2NC12CCN(CC(C)C)CC2)C3=O` (stereo partly specified), for which, in series [1], the remaining at 6 h came out at 86%. Also, the MIC with Acinetobacter baumannii [2] was determined as 0.06 µg/mL (≈ 0.0631 µM).
Consider `CO[C@H]1/C=C/O[C@@]2(C)Oc3c(C)c(O)c4c(c3C2=O)C2NC3(CCN(CC(C)C)CC3)NC2=C(NC(=O)/C(C)=C\C=C\[C@H](C)[C@H](OC(=O)CN(C)C(=O)CNC(=O)[C@@H](N)CCCCN)[C@@H](C)[C@@H](O)[C@@H](C)[C@H](OC(C)=O)[C@@H]1C)C4=O` (stereo partly specified), for which, in series [13], the AUC(0-inf) is 1000 ng·h/mL. Further, the MIC in the series with Staphylococcus aureus [5] is 0.06 µg/mL (≈ 0.0543 µM); with Staphylococcus aureus [6] it was 16 µg/mL (≈ 14.5 µM); with Acinetobacter baumannii [11], 0.001 µg/mL (≈ 0.000905 µM). Also, the solubility in series [7] was above 50 mg/mL; in [14] it was 34.4 mg/mL (≈ 31100 µM). The same molecule displayed a Stability in series [9] of 99%. For the same molecule, the Cmax in [15] worked out at 300 ng/mL. Besides, in series [16], the half-life is 10.7 h. Further, in [17], the Tmax was found to be 4.98 min. In addition, the Drug uptake entry in series [18] is “Active”.
As for `CO[C@H]1/C=C/O[C@@]2(C)Oc3c(C)c(O)c4c(c3C2=O)C2NC3(CCN(CC(C)C)CC3)NC2=C(NC(=O)/C(C)=C\C=C\[C@H](C)[C@H](OC(=O)CN(C)C(=O)COC(=O)CN(C)C)[C@@H](C)[C@@H](O)[C@@H](C)[C@H](OC(C)=O)[C@@H]1C)C4=O` (stereo partly specified), in series [13], the area under the curve AUC(0-inf) was determined as 6700 ng·h/mL. Moreover, the MIC was determined as 0.06 µg/mL (≈ 0.0564 µM) with Staphylococcus aureus [5], 1 µg/mL (≈ 0.941 µM) in the series on Staphylococcus aureus [6] and 0.001 µg/mL (≈ 0.000941 µM) in the series on Acinetobacter baumannii [11]. Moreover, the solubility was determined as 0.7 mg/mL (≈ 658 µM) in [7] and 12.2 mg/mL (≈ 11500 µM) in series [14]. The molecule further returned a Stability in series [9] of 101%. In series [15], this molecule showed a Cmax of 1100 ng/mL. The half-life in [16] is 3 h. Moreover, in [17], the Tmax stood at 4.98 min. In addition, in [18], the Drug uptake entry is on record as “Active”.
For `CO[C@H]1/C=C/O[C@@]2(C)Oc3c(C)c(O)c4c(c3C2=O)C2=NC3(CCN(CC(C)C)CC3)NC2=C(NC(=O)/C(C)=C\C=C\[C@H](C)[C@H](O)[C@@H](C)[C@@H](O)[C@@H](C)[C@H](OC(C)=O)[C@@H]1C)C4=O` [RIFABUTIN], the MIC in the series with Staphylococcus aureus [5] turned out to be 0.03 µg/mL (≈ 0.0354 µM); with Staphylococcus aureus [6], 0.016 µg/mL (≈ 0.0189 µM); with Acinetobacter baumannii [11] it was 0.00025 µg/mL (≈ 0.000295 µM); in the series on Acinetobacter baumannii [2], 0.002 µg/mL (≈ 0.00236 µM). The molecule also had a Cmax in series [19] of 2200 ng/mL. In addition, the figures for the solubility in series [7] and in series [14] were 0.2 mg/mL (≈ 236 µM) and 17.7 mg/mL (≈ 20900 µM), respectively. Besides, in series [20], the AUC(0-inf) was 6600 ng·h/mL. Also, the half-life in series [21] was 3.4 h.
